# Test results published in PMC8341669 (RSC Chemical Biology, 2021).
# Assay: CD spectrum / MD helical content of the peptide in the free state
# Type: physicochemical
# Settings: CD in H2O at 200 μM and MD simulations
# Outline: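 Peptide dissolved in HPLC-grade water at 200 μM and CD spectra recorded on a spectropolarimeter. Free peptide in solution MD: steepest-descent minimisation, 1 ns NVT (300 K, V-rescale) and 1 ns NPT (1 bar, Parrinello–Rahman) equilibration with heavy-atom restraints stepped off, then four 200 ns NPT production runs per peptide; PME electrostatics, 10 Å van der Waals cut-off, LINCS constraints.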
sequence,measurement,value
RIRREEYLKAIQ [Linear],α-helical content in the free state,lower α-helical content
